According to the RNAGym collection of RNA variant scans (doi:10.1126/science.aae0568):
This sample holds only a part of the variants without activity.

B1: tRNA (parent)
chain: GUUCCGUUGGCGUAAUGGUAACGCGUCUCCCUCCUAAGGAGAAGACUGCGGGUUCGAGUCCCGUACGGAACG

Variants of: B1
Assay: yeast fitness relative to wild type (ratio to wild type); higher = fitter; tRNA-Arg(CCU), competitive growth, 37 C, YPD
Summary of the method: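 Start and end populations of a pooled competition were compared by 100-nucleotide paired-end sequencing of gene amplicons. The Saccharomyces cerevisiae strains carried tRNA-Arg(CCU) gene variants at the native genomic locus, synthesised with a 3% per-site mutation rate at 69 sites, and competed in YPD at 37°C for 24 hours in six parallel replicates. Darwinian fitness relative to wild type was based on the change in genotype frequencies. Genotypes required ≥ 100 starting reads, and estimates < 0.5 were set to 0.5.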

| Variant | yeast fitness |
| --- | --- |
| GUUCCGUUGGCGUAAUGGAAACGAGUCUCCCUCCUAAGGAGAAGACUGCGGGUUCGAGUCCCGUACGGAACG [U19A C24A] | 0.598 |
| GUUCCGUUGGCGUAAUGCGAACGCGUCUCCCUCCUAAGGAGAAGCCUGCGGGUUCGAGUCCCGUACAGAACG [G18C U19G A45C G67A] | ≤ 0.5 |
| GUUCCGUUGGCGUAAUGUUAACGCGUCUCCUUCCUAAGGAGAAGACUGCGGGUUCGAGUCCCAUACGGAACG [G18U C31U G63A] | 0.527 |
| GUUCCGUUGGCGUAAUGGAAACGAGUCUCCGUCCUAAGGAGAAGACUGCGGGUUCGAGUCCUGUACGCAACG [U19A C24A C31G C62U G68C] | 0.535 |
| GUUCCGUUGGCGUAAUGGAAACGCGUCUCCCUCCUAAGGAGUAGAGUGCGGGUUCGAGUCCCGUACGGAACG [U19A A42U C46G] | 0.988 |
| GUUCCGUUGGCGUAAUGCUAACGCGCCACCCUCCUAAGGAGAAGACUGCGGGUUCGAGUCCCGUUCGGAACG [G18C U26C U28A A65U] | ≤ 0.5 |
| GUUCCGUUGGCGUAAUGCUAACGCGUCUCCCUCCUAAGGAGAAGACAGCGGGUUCGAGUCCCGUACGGAUCG [G18C U47A A70U] | ≤ 0.5 |
| GUUCCGUUGGCGUAAUGCUAACGCGUCUCCCUCCUAAGGAGAAGACUACGGGUUCGAGUCCCGUAUGGAACG [G18C G48A C66U] | 0.545 |
| GUUCCGUUGGCGUAAUGGAAACGCGUCUCCCUCCUACGGAGAAGACUGCGGGUUCGAGUCCCGUACGGAACG [U19A A37C] | 0.778 |
| GUUCCGUUGGCGUAAUGGAAACGCGUCUCCCUCCUAUGGAGAAGACUGCGGGUUCGAGUCCCGUACGGAACG [U19A A37U] | 0.747 |
| GUUCCGUUGGCGUAAUGCUAACGCGUCUCCCUCCUAAGGAGAAGACUGCGGGUUCGAGACCCGUACGGAACG [G18C U59A] | 0.631 |
| GUUCCGUUGGCGUAAUGGAAACGCGUCUCCCUCCUGAGGAGAAGACUGCGGGUUCGAGACCCGUACGGAACG [U19A A36G U59A] | ≤ 0.5 |
| GUUCCGUUGGCGUAAUGCUAACGCGUCUCCCUCCUAAGGAGAAGACUGCGCGUUCGAGUCGCGUACGGACCG [G18C G51C C61G A70C] | ≤ 0.5 |
| GUUCCGUUGGCGUAAUGGAAGCGCGUCUCCCUCCUAAGGAGACGACUGCGCGUUCGAGUCCCGUACGGAACG [U19A A21G A43C G51C] | ≤ 0.5 |
| GUUCCGUUGGCGUAAUGGAAAGGCGUCUCCCUCCUAAGGAGAAGACUGCGGGUUCGAGUCCCGUACGGAUCG [U19A C22G A70U] | 0.509 |
| GUUCCGUUGGCGUAAUGGAAACGCGUCUCCCUCCUAAGGAGACGACUGCGGGUUCGAGUCCCGUACGGUACG [U19A A43C A69U] | 0.56 |
| GUUCCGUUGGCGUAAUGCUAACGCGGCUCCCUCCUAAGGAGAAGACUGCGGGUUGGAGUCCCGUACGGAACG [G18C U26G C55G] | ≤ 0.5 |
| GUUCCGUUGGCGUAAUGUUAACGCGUCUCCCCCCUAAGGAGAAGGCUGCGGGUUCGGGUCCCGUACGGAACG [G18U U32C A45G A57G] | ≤ 0.5 |
| GUUCCGUUGGCGUAAUGCUAACGCGUCUCCCUCCUAAGGAGAAGACUGCGGGUUCGAAUCCCGUACGGAACG [G18C G58A] | 0.701 |

| Variant | yeast fitness |
| --- | --- |
| GUUCCGUUGGCGUAAUGCUAACGCGUCUCCCUCCUAAGGAGAAGACUGCGGGUUCGACUCCCGUACGGAACG [G18C G58C] | 0.635 |
| GUUCCGUUGGCGUAAUGGAAACGCGUCUCCCUCCUAAGGAGGAGACUGCGGGUUCGAGUCCCGUACUGAACG [U19A A42G G67U] | 0.585 |
| GUUCCGUUGGCGUAAUGGAAACGCGUCUCCCUCCUAAGGGGAAGACUGCGGGUUCGAGUUCCGCACGGAACG [U19A A40G C60U U64C] | 0.705 |
| GUUCCGUUGGCGUAAUGGAAAUGCGUCUCCCUCCUACCGAGAAGACUGCGGGUUCGAGUCCCGUACGGAACG [U19A C22U A37C G38C] | 0.516 |
| GUUCCGUUGGCGUAAUGGAAACGCGUCUCCCUCCUAAGGGGAAGACUGCGGGUUCGAGUCCCGUACGGAACG [U19A A40G] | 0.75 |
| GUUCCGUUGGCGUAAUGGAAAGCCGUCUCGCUCAUAAGGAGAAGACUGCGGGUUCGAGUCCCGUACGGAACG [U19A C22G G23C C30G C34A] | 0.519 |
| GUUCCGUUGGCGUAAUGGAAACGCGUCUCCCUCCUUAGGAGAAGACUGCGGGUUCGAGUCCCGUACGGAACG [U19A A36U] | 0.653 |
| GUUCCGUUGGCGUAAUGGAAACGCGUCUCCCUCCUAAGGGGAAGACUGCGGGUUGGAGUCCCGUACGGAACG [U19A A40G C55G] | ≤ 0.5 |
| GUUCCGUUGGCGUAAUGGAAACGCGUCUCCCUCCUAAGGCGAAGACUGCGGGUUAGAGUCCCGUAAGGAACG [U19A A40C C55A C66A] | ≤ 0.5 |
| GUUCCGUUGGCGUAAUGCUAACGCGUCUCCCUCCUAAGGAGAAGACUACGGGUUAGAGUCCCGUACGGAACG [G18C G48A C55A] | ≤ 0.5 |
| GUUCCGUUGGCGUAAUGGAGACGCGUCUCCCUCCUAAGGAGAAGACUGCGGGUUCAAGUCCCGUACGGAACG [U19A A20G G56A] | 0.956 |
| GUUCCGUUGGCGUAAUGGAAAGGCGUCUCGCUCCUAAGGAGGAGAGUGCGGGUUCGAGUCCCGUACGGAACG [U19A C22G C30G A42G C46G] | 0.741 |
| GUUCCGUUGGCGUAAUGCUAACGCGUCACCCUCCUAAGGAGUAGACUGCGGGUUCGAGUCCCGUACGGAACG [G18C U28A A42U] | ≤ 0.5 |
| GUUCCGUUGGCGUAAUGCGGACGCGUCUCCCUACCAAGGAGAAGACUGCGGGUUCGAGUCCCGUAAGGAACG [G18C U19G A20G C33A U35C C66A] | ≤ 0.5 |
| GUUCCGUUGGCGUAAUGCCAGCGCGUCUCCCUCCUAAGGAGAAGACUGCGGGUUCGAGUCUCGUACGGAACG [G18C U19C A21G C61U] | ≤ 0.5 |
| GUUCCGUUGGCGUAAUGGAAACGCGUCUCCCUCCUAAGGAGAUGACUGCGGGUUCGAGUCCCGUACGGAACG [U19A A43U] | 1 |
| GUUCCGUUGGCGUAAUGCUAACGCGUCUCCCUCCUAAGGAGAAAACUGCGGGUUCGAGUCCGGUACGGAACG [G18C G44A C62G] | ≤ 0.5 |
| GUUCCGUUGGCGUAAUGCUAACGCGUCUCCCUCCUAAGGAGAAGACUGCGAGUUCGAGUCCCGUACGGGACG [G18C G51A A69G] | ≤ 0.5 |
| GUUCCGUUGGCGUAAUGGACGCGCGUCUCGCUCCUAAGGAGAAGACUGCGGGUUGGAGUCCCGUACGGAACG [U19A A20C A21G C30G C55G] | 0.573 |
